In ChEMBL document CHEMBL1140471, “Inhibitors of NF-kappaB derived from thalidomide” (Bioorg Med Chem Lett, 2007):
pIC50: −log10 of the molar value.

Experiment: Inhibition of IL-1-alpha-induced NF-kappaB activation in HeLa cells assessed as blocking of p50/p65 nuclear translocation
Format: cell-based
Conditions: Homo sapiens
Procedure, shortened: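 HeLa cells stimulated with IL-1α (5 ng/ml) with or without compound for 30 min, then fixed and immunostained for p65 with Hoechst nuclear counterstain. Plates were scanned by fluorescence imaging microscopy. IC50 = concentration reducing nuclear minus cytoplasmic p65 fluorescence by 50%.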

Question: With COC(=O)c1ccc2c(c1)C(=O)N(c1c(C(C)C)cccc1C(C)C)C2=O as the compound, how does the pIC50 read?
Answer: < 4.30

Question: With CC(C)c1cccc(C(C)C)c1N1C(=O)c2ccc(OS(N)(=O)=O)cc2C1=O as the compound, how does the pIC50 read?
Answer: < 4.30

Question: With CC(=O)Nc1ccc2c(c1)C(=O)N(c1c(C(C)C)cccc1C(C)C)C2=O as the compound, how does the pIC50 read?
Answer: < 4.30

Question: With CC(C)c1ccccc1N1C(=O)c2ccc(O)cc2C1=O as the compound, how does the pIC50 read?
Answer: < 4.30

Question: With CC(C)c1cccc(C(C)C)c1N1C(=O)c2ccc(C(=O)O)cc2C1=O as the compound, how does the pIC50 read?
Answer: < 4.30

Question: With CC(C)(C)c1ccccc1N1C(=O)c2ccc(O)cc2C1=O as the compound, how does the pIC50 read?
Answer: < 4.30

Question: With CCCc1ccccc1N1C(=O)c2ccc(O)cc2C1=O as the compound, how does the pIC50 read?
Answer: < 4.30

Question: With O=C1c2ccc(O)cc2C(=O)N1c1c(Br)cccc1Br as the compound, how does the pIC50 read?
Answer: 6.37

Question: With Cc1ccc2c(c1)C(=O)N(c1c(C(C)C)cccc1C(C)C)C2=O as the compound, how does the pIC50 read?
Answer: < 4.30

Question: With O=C1c2ccc(O)cc2C(=O)N1c1c(F)cccc1F as the compound, how does the pIC50 read?
Answer: < 4.30

Question: With O=C1c2ccc(O)cc2C(=O)N1c1c(Cl)cccc1Cl as the compound, how does the pIC50 read?
Answer: < 4.30

Question: With CC(C)c1cccc(C(C)C)c1N1C(=O)c2ccc(O)cc2C1=O as the compound, how does the pIC50 read?
Answer: 6.28

Question: With CC(C)c1cccc(C(C)C)c1N1C(=O)c2ccc(Cl)cc2C1=O as the compound, how does the pIC50 read?
Answer: < 4.30

Question: With Cc1cccc(C)c1N1C(=O)c2ccc(O)cc2C1=O as the compound, how does the pIC50 read?
Answer: < 4.30

Question: With CC(C)c1cccc(C(C)C)c1N1C(=O)c2cccc(O)c2C1=O as the compound, how does the pIC50 read?
Answer: 5.31

Question: With CCc1cccc(CC)c1N1C(=O)c2ccc(O)cc2C1=O as the compound, how does the pIC50 read?
Answer: < 4.30

Question: With CC(C)c1cccc(C(C)C)c1N1C(=O)c2ccccc2C1=O as the compound, how does the pIC50 read?
Answer: < 4.30

Question: With CC(C)c1cccc(C(C)C)c1N1C(=O)c2cccc(N)c2C1=O as the compound, how does the pIC50 read?
Answer: < 4.30

Question: With CC(C)c1cccc(C(C)C)c1N1C(=O)c2ccc(N)cc2C1=O as the compound, how does the pIC50 read?
Answer: 4.53

Question: With CC(C)c1cccc(C(C)C)c1N1C(=O)c2cccc([N+](=O)[O-])c2C1=O as the compound, how does the pIC50 read?
Answer: < 4.30

Question: With CC(C)c1cccc(C(C)C)c1N1C(=O)c2ccc([N+](=O)[O-])cc2C1=O as the compound, how does the pIC50 read?
Answer: < 4.30

Question: With CC(C)(C)c1ccc(S(=O)(=O)/C=C/C#N)cc1 [BAY-11-7085] as the compound, how does the pIC50 read?
Answer: 7.00

Question: With Nc1cccc2c1C(=O)N(C1CCC(=O)NC1=O)C2=O (centres undefined) [POMALIDOMIDE] as the compound, how does the pIC50 read?
Answer: 5.90

Question: With O=C1CCC(N2C(=O)c3ccccc3C2=O)C(=O)N1 (centres undefined) [THALIDOMIDE] as the compound, how does the pIC50 read?
Answer: 5.69
